Tests used:
Type in all cases: functional
NCI-H23 [1] = experiment: Cytotoxicity against human NCI-H23 cells assessed as cell growth at 50 uM by SRB assay; details: read-out: Activity
SR [2] = experiment: Cytotoxicity against human SR cells assessed as cell growth at 0.05 uM by SRB assay; details: read-out: Activity
NCI-H23 [3] = experiment: Cytotoxicity against human NCI-H23 cells assessed as cell growth at 0.005 uM by SRB assay; details: read-out: Activity
M14 [4] = experiment: Cytotoxicity against human M14 cells assessed as cell growth at 50 uM by SRB assay; details: read-out: Activity
LOX IMVI [5] = experiment: Cytotoxicity against human LOXIMVI cells assessed as cell growth at 50 uM by SRB assay; details: read-out: Activity
SK-MEL-2 = experiment: Cytotoxicity against human SK-MEL-2 cells assessed as cell growth at 5 uM by SRB assay; details: read-out: Activity
UO-31 [6] = experiment: Cytotoxicity against human UO31 cells assessed as cell growth at 0.05 uM by SRB assay; details: read-out: Activity
SK-MEL-28 = experiment: Cytotoxicity against human SK-MEL-28 cells assessed as cell growth at 0.5 uM by SRB assay; details: read-out: Activity
M14 [7] = experiment: Cytotoxicity against human M14 cells assessed as cell growth at 0.05 uM by SRB assay; details: read-out: Activity
RXF 393 [8] = experiment: Cytotoxicity against human RXF393 cells by SRB assay
In short: (§1)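 NCI-60 panel screen; 5-dose testing giving GI50 per cell line, plus a single 10 µM one-dose test. Method details not given beyond the NCI screen.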

RPMI-8226 [9] = experiment: Cytotoxicity against human RPMI8226 cells assessed as cell growth at 50 uM by SRB assay; details: read-out: Activity
SR [10] = experiment: Cytotoxicity against human SR cells assessed as cell growth at 0.005 uM by SRB assay; details: read-out: Activity
CAKI-1 = experiment: Cytotoxicity against human Caki1 cells assessed as cell growth at 0.5 uM by SRB assay; details: read-out: Activity
KM12 = experiment: Cytotoxicity against human KM12 cells assessed as cell growth at 0.05 uM by SRB assay; details: read-out: Activity
SNB-75 = experiment: Cytotoxicity against human SNB75 cells assessed as cell growth at 5 uM by SRB assay; details: read-out: Activity
SK-OV-3 = experiment: Cytotoxicity against human SKOV3 cells assessed as cell growth at 0.005 uM by SRB assay; details: read-out: Activity
MOLT-4 = experiment: Cytotoxicity against human MOLT4 cells assessed as cell growth at 50 uM by SRB assay; details: read-out: Activity
OVCAR-4 = experiment: Cytotoxicity against human OVCAR4 cells assessed as cell growth at 50 uM by SRB assay; details: read-out: Activity
TK-10 [11] = experiment: Cytotoxicity against human TK10 cells by SRB assay; in short: as §1
T47D [12] = experiment: Cytotoxicity against human T47D cells assessed as cell growth at 0.05 uM by SRB assay; details: read-out: Activity
SW-620 = experiment: Cytotoxicity against human SW620 cells assessed as cell growth at 0.5 uM by SRB assay; details: read-out: Activity
TK-10 [13] = experiment: Cytotoxicity against human TK10 cells assessed as cell growth at 0.005 uM by SRB assay; details: read-out: Activity
HOP-92 [14] = experiment: Cytotoxicity against human HOP92 cells assessed as cell growth at 50 uM by SRB assay; details: read-out: Activity
In short: (§2)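 Measured in the NCI-60 human tumour cell line panel using five-dose testing. Growth was recorded at each dose for each cell line, and a GI50 was derived for each line.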

U-251 = experiment: Cytotoxicity against human U251 cells assessed as cell growth at 5 uM by SRB assay; details: read-out: Activity
M14 [15] = experiment: Cytotoxicity against human M14 cells assessed as cell growth at 0.005 uM by SRB assay; details: read-out: Activity
M14 [16] = experiment: Cytotoxicity against human M14 cells by SRB assay; in short: as §1
SF-539 = experiment: Cytotoxicity against human SF539 cells by SRB assay; in short: as §1
786-0 = experiment: Cytotoxicity against human 786-0 cells assessed as cell growth at 0.05 uM by SRB assay; details: read-out: Activity
HOP-92 [17] = experiment: Cytotoxicity against human HOP92 cells assessed as cell growth at 5 uM by SRB assay; details: read-out: Activity; in short: as §2
RXF 393 [18] = experiment: Cytotoxicity against human RXF393 cells assessed as cell growth at 0.5 uM by SRB assay; details: read-out: Activity
UO-31 [19] = experiment: Cytotoxicity against human UO31 cells by SRB assay; in short: as §1
IGROV-1 = experiment: Cytotoxicity against human IGROV1 cells by SRB assay; in short: as §1
SNB-19 = experiment: Cytotoxicity against human SNB19 cells assessed as cell growth at 5 uM by SRB assay; details: read-out: Activity
RPMI-8226 [20] = experiment: Cytotoxicity against human RPMI8226 cells assessed as cell growth at 0.5 uM by SRB assay; details: read-out: Activity
NCI-H23 [21] = experiment: Cytotoxicity against human NCI-H23 cells assessed as cell growth at 0.5 uM by SRB assay; details: read-out: Activity
OVCAR-5 [22] = experiment: Cytotoxicity against human OVCAR5 cells assessed as cell growth at 0.05 uM by SRB assay; details: read-out: Activity
A549 = experiment: Cytotoxicity against human A549/ATCC cells assessed as cell growth at 0.5 uM by SRB assay; details: read-out: Activity
HOP-62 = experiment: Cytotoxicity against human HOP62 cells assessed as cell growth at 5 uM by SRB assay; details: read-out: Activity; in short: as §2
T47D [23] = experiment: Cytotoxicity against human T47D cells assessed as cell growth at 50 uM by SRB assay; details: read-out: Activity
LOX IMVI [24] = experiment: Cytotoxicity against human LOXIMVI cells assessed as cell growth at 5 uM by SRB assay; details: read-out: Activity
OVCAR-5 [25] = experiment: Cytotoxicity against human OVCAR5 cells assessed as cell growth at 5 uM by SRB assay; details: read-out: Activity
HL-60(TB) = experiment: Cytotoxicity against human HL-60(TB) cells by SRB assay; in short: as §2
HOP-92 [26] = experiment: Cytotoxicity against human HOP92 cells assessed as cell growth at 0.05 uM by SRB assay; details: read-out: Activity; in short: as §2
MDA-MB-435 = experiment: Cytotoxicity against human MDA-MB-435 cells assessed as cell growth at 5 uM by SRB assay; details: read-out: Activity
[27] = read-out: LC50 (the source's name)
[28] = read-out: pLC50 (the source's name) (converted)

## COc1cc([C@@H]2c3cc4c(cc3[C@@H](NC(=O)CN3CCN(CCCCCCCCCCN5CCN(CC(=O)N[C@@H]6c7cc8c(cc7[C@@H](c7cc(OC)c(O)c(OC)c7)[C@H]7C(=O)OC[C@@H]76)OCO8)CC5)CC3)[C@H]3COC(=O)[C@H]23)OCO4)cc(OC)c1O
NCI-H23 [1]
  growth at 50 µM: -92%
SR [2]
  growth at 0.05 µM: 85%
NCI-H23 [3]
  growth at 0.005 µM: 95%
M14 [4]
  growth at 50 µM: -49%
LOX IMVI [5]
  growth at 50 µM: 3%
SK-MEL-2
  growth at 5 µM: 47%
UO-31 [6]
  growth at 0.05 µM: 85%
SK-MEL-28
  growth at 0.5 µM: 138%
M14 [7]
  growth at 0.05 µM: 94%
RXF 393 [8]; read-out: GI50
  GI50: 791 nM
RXF 393 [8]; [27]
  CC50: > 50000 nM
RXF 393 [8]; read-out: TGI
  TGI: 2380 nM
RXF 393 [8]; read-out: pGI50 (converted)
  GI50: 794 nM
RXF 393 [8]; [28]
  CC50: > 50100 nM
RXF 393 [8]; read-out: pTGI (converted)
  TGI: 2400 nM
RPMI-8226 [9]
  growth at 50 µM: -13%
SR [10]
  growth at 0.005 µM: 98%
CAKI-1
  growth at 0.5 µM: 81%
KM12
  growth at 0.05 µM: 91%
SNB-75
  growth at 5 µM: -12%
SK-OV-3
  growth at 0.005 µM: 98%
MOLT-4
  growth at 50 µM: -100%
OVCAR-4
  growth at 50 µM: -77%
TK-10 [11]; read-out: GI50
  GI50: 1440 nM
TK-10 [11]; [27]
  CC50: 15400 nM
TK-10 [11]; read-out: TGI
  TGI: 4570 nM
TK-10 [11]; read-out: pGI50 (converted)
  GI50: 1450 nM
TK-10 [11]; [28]
  CC50: 15500 nM
TK-10 [11]; read-out: pTGI (converted)
  TGI: 4570 nM
T47D [12]
  growth at 0.05 µM: 81%
SW-620
  growth at 0.5 µM: 46%
TK-10 [13]
  growth at 0.005 µM: 93%
HOP-92 [14]
  growth at 50 µM: -46%
U-251
  growth at 5 µM: 9%
M14 [15]
  growth at 0.005 µM: 94%
M14 [16]; read-out: GI50
  GI50: 703 nM
M14 [16]; [27]
  CC50: > 50000 nM
M14 [16]; read-out: TGI
  TGI: 2200 nM
M14 [16]; read-out: pGI50 (converted)
  GI50: 708 nM
M14 [16]; [28]
  CC50: > 50100 nM
M14 [16]; read-out: pTGI (converted)
  TGI: 2190 nM
SF-539; read-out: GI50
  GI50: 122 nM
SF-539; read-out: TGI
  TGI: 670 nM
SF-539; read-out: pGI50 (converted)
  GI50: 123 nM
SF-539; read-out: pTGI (converted)
  TGI: 676 nM
786-0
  growth at 0.05 µM: 89%
HOP-92 [17]
  growth at 5 µM: -9%
RXF 393 [18]
  growth at 0.5 µM: 71%
UO-31 [19]; read-out: GI50
  GI50: 986 nM
UO-31 [19]; [27]
  CC50: 13500 nM
UO-31 [19]; read-out: TGI
  TGI: 3610 nM
UO-31 [19]; read-out: pGI50 (converted)
  GI50: 977 nM
UO-31 [19]; [28]
  CC50: 13500 nM
UO-31 [19]; read-out: pTGI (converted)
  TGI: 3630 nM
IGROV-1; read-out: GI50
  GI50: 360 nM
IGROV-1; [27]
  CC50: > 50000 nM
IGROV-1; read-out: TGI
  TGI: 7590 nM
IGROV-1; read-out: pGI50 (converted)
  GI50: 363 nM
IGROV-1; [28]
  CC50: > 50100 nM
IGROV-1; read-out: pTGI (converted)
  TGI: 7590 nM
SNB-19
  growth at 5 µM: -81%
RPMI-8226 [20]
  growth at 0.5 µM: -2%
NCI-H23 [21]
  growth at 0.5 µM: 25%
OVCAR-5 [22]
  growth at 0.05 µM: 83%
A549
  growth at 0.5 µM: 9%
HOP-62
  growth at 5 µM: -73%
T47D [23]
  growth at 50 µM: -40%
LOX IMVI [24]
  growth at 5 µM: -80%
OVCAR-5 [25]
  growth at 5 µM: 5%
HL-60(TB); read-out: GI50
  GI50: 113 nM
HL-60(TB); [27]
  CC50: > 50000 nM
HL-60(TB); read-out: TGI
  TGI: 901 nM
HL-60(TB); read-out: pGI50 (converted)
  GI50: 112 nM
HL-60(TB); [28]
  CC50: > 50100 nM
HL-60(TB); read-out: pTGI (converted)
  TGI: 891 nM
HOP-92 [26]
  growth at 0.05 µM: 73%
MDA-MB-435
  growth at 5 µM: -60%

From ChEMBL document CHEMBL3588757, “Structure-based design, synthesis and biological testing of piperazine-linked bis-epipodophyllotoxin etoposide analogs” (Bioorg Med Chem, 2015)
